Data set [1] has as its system Trypanosoma brucei brucei. In words: Antitrypanosomal activity against Trypanosoma brucei brucei bloodstream forms assessed as decrease in cell count at 0.25 uM treated for 48 hrs followed by washout after 4 hrs measured after 44 hrs by hemocytometric analysis. It is filed as functional, organism-based. A digest of the protocol: (§1)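 T. b. brucei bloodstream forms seeded at 10⁵ cells/mL with 0.25 μM compound; drug removed by centrifugation (1100g) after 30 min or 4 h and cells resuspended in drug-free fresh medium, or fresh medium still containing 0.25 μM compound; drug-free control run alongside. Growth followed over 48 h by microscopic hemocytometer counts in triplicate, averages reported.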

In data set [2] the test system is Trypanosoma brucei brucei. In words: Antitrypanosomal activity against Trypanosoma brucei brucei bloodstream forms assessed as decrease in cell count at 0.25 uM treated for 48 hrs followed by washout after 4 hrs by hemocytometric analysis. It is filed as functional, organism-based. Summed up:
as §1

Data set [3] can be described thus: Selectivity index, ratio of EC50 for human HEK cells to EC50 for wild type Trypanosoma brucei brucei Lister 427. It is filed as toxicity, cell-based, HEK293. Particulars: HEK cells, read-out: Ratio EC50. Summed up: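 Ratio of EC₅₀ in HEK cells to EC₅₀ in wild-type T. b. brucei s427, both from resazurin assays.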
For data set [4], the system named is Trypanosoma brucei brucei. In words: Antitrypanosomal activity against wild type Trypanosoma brucei brucei Lister 427 after 3 days by alamar blue assay. It counts as functional, organism-based. The settings on record: Trypanosoma brucei, Lister 427, 72 h. Summed up:
(§2)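 Bloodstream-form T. b. brucei (wild-type s427; TbAT1-KO, made from s427 by TbAT1 deletion; B48, selected from TbAT1-KO in vitro on pentamidine, lacking functional HAPT1). Cells were exposed to compound for 48 h, then resazurin (Alamar blue) was added for a further 24 h. A single fluorescence reading gave EC50.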

The nature of data set [5]: Inhibition of Trypanosoma brucei brucei LAPT1 assessed as [3H]-pentamidine uptake after 120 secs by scintillation counting. Summed up: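 LAPT1 transport: late-log trypanosomes from HMI-9/10% FBS culture washed into pH 7.3 HEPES-bicarbonate-glucose buffer; 1 μM final [³H]-pentamidine uptake over 120 s with competitor. Uptake terminated with 2 mM ice-cold pentamidine and oil centrifugation; counted by scintillation, Ki from sigmoid curves; triplicate, at least three separate occasions.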

Another data set concerns L6. In words: Cytotoxicity against rat L6 cells after 72 hrs by alamar blue assay. It counts as cell-based. Particulars: Rattus norvegicus, L6, 72 h. In general terms: The colour change of resazurin is a common sign of viable cells or microbes.
The test system of data set [6] is Trypanosoma brucei brucei. In words: Antitrypanosomal activity against Trypanosoma brucei brucei bloodstream forms assessed as decrease in cell count at EC50 after 36 hrs by hemocytometric analysis. It counts as functional, organism-based. A digest of the protocol:
(§3)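 Bloodstream-form T. b. brucei cultures started at 10⁵ cells/mL, with or without a range of compound concentrations (0.05, 0.25, 1 μM for the example shown) present continuously. Cell density tracked over 48 h by manual hemocytometer counts done in triplicate; mean values plotted.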

Data set [7] is described as follows: Cytotoxicity against human HEK cells after 3 days by alamar blue assay. It counts as cell-based, HEK293. Particulars: Homo sapiens, HEK293, 72 h. Summed up:
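Human embryonic kidney cells tested by resazurin (Alamar blue) assay: 48 h with compound, then 24 h more after dye addition, single reading; EC₅₀ derived.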

Data set [8] concerns Trypanosoma brucei brucei. In words: Antitrypanosomal activity against diminazene aceturate-resistant TbAT1 gene-deficient Trypanosoma brucei brucei AT1-KO after 3 days by alamar blue assay. It is filed as functional, organism-based. Particulars: Trypanosoma brucei, AT1-KO, 72 h. A digest of the protocol:
as §2

Data set [9] has as its system Trypanosoma brucei brucei. In words: Antitrypanosomal activity against Trypanosoma brucei brucei bloodstream forms assessed as decrease in cell count at 2 times EC50 after 12 hrs by hemocytometric analysis. It is filed as functional, organism-based. A digest of the protocol:
as §3

Data set [10] is described as follows: Selectivity index, ratio of EC50 for rat L6 cells to EC50 for Trypanosoma brucei rhodesiense STIB900. It is filed as toxicity, cell-based. Particulars: L6 cells, read-out: Ratio EC50. Summed up: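 Ratio of EC₅₀ in L6 cells to EC₅₀ against T. b. rhodesiense STIB900, both from Alamar blue assays.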
Data set [11] deals with Trypanosoma brucei brucei. In words: Antitrypanosomal activity against Trypanosoma brucei brucei bloodstream forms assessed as decrease in cell count at 0.25 uM treated for 48 hrs followed by washout after 30 mins and measured after 48 hrs by hemocytometric analysis. It is filed as functional, organism-based. A digest of the protocol: as §1
For data set [12], the system named is Trypanosoma brucei brucei. In words: Resistance factor, ratio of EC50 for diminazene-, pentamidine-, and melaminophenyl arsenical-resistant HAPT1-deficient Trypanosoma brucei brucei B48 to EC50 for wild type Trypanosoma brucei brucei Lister 427. It is filed as functional. Summed up: (§4)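 Resistance factor is the EC50 in the resistant line (TbAT1-KO or B48) divided by the EC50 in wild-type s427. […] Resistant and wild-type EC50s were compared by Student t-test.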

A short description of data set [13]: Inhibition of Trypanosoma brucei brucei HAPT1 assessed as [3H]-pentamidine uptake after 60 secs by scintillation counting. Summed up: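 HAPT1 transport: late-log T. b. brucei grown in HMI-9 + 10% FBS, washed into HEPES/bicarbonate assay buffer with 14 mM glucose, pH 7.3. [³H]-pentamidine at 30 nM final for 60 s with inhibitor; stopped with 2 mM ice-cold unlabeled pentamidine and spin through oil. Scintillation counting, sigmoid fit for Ki; triplicates, ≥3 independent experiments.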

Data set [14] concerns Trypanosoma brucei rhodesiense. In words: Antitrypanosomal activity against Trypanosoma brucei rhodesiense STIB900 infected in rat L6 cells after 72 hrs by alamar blue assay. It counts as functional, organism-based. Particulars: Trypanosoma brucei, STIB900, 72 h.
For data set [15], the system named is Trypanosoma brucei brucei. In words: Antitrypanosomal activity against diminazene-, pentamidine-, and melaminophenyl arsenical-resistant HAPT1-deficient Trypanosoma brucei brucei B48 after 3 days by alamar blue assay. Particulars: Trypanosoma brucei, B48, 72 h. It counts as functional, organism-based. A digest of the protocol: as §2
Data set [16] concerns Trypanosoma brucei brucei. In words: Resistance factor, ratio of EC50 for diminazene aceturate-resistant TbAT1 gene-deficient Trypanosoma brucei brucei AT1-KO to EC50 for wild type Trypanosoma brucei brucei Lister 427. It is filed as functional. Summed up:
as §4

Broadly, the EC50 is the concentration needed to bring the measured effect to its halfway point. By Ki is commonly meant a dissociation constant, usually derived from enzyme kinetics or from competition with a known ligand.

Activity calls are given as the source filed them. No cut-off for these calls is given here.

With `CCCCCC[P+](CCCCCC)(CCCCCC)Cc1ccc(Oc2ccc(C[P+](CCCCCC)(CCCCCC)CCCCCC)cc2)cc1.[Br-].[Br-]`, the outcome in [1], in data set [2], in data set [6] and in data set [9] was Active. Besides, the selectivity ratio stood at 593 in data set [3] and 9 in [10]. For the same compound, the EC50 in [4] worked out at 37 nM; with L6 it was 1030 nM; in data set [7], 22.1 µM; in data set [8] it was 45 nM; in [14] it was 109 nM; in data set [15], 41 nM. Besides, the values for the Ki in [5] and in data set [13] were 7.2 µM and 53 µM, respectively. Also, the outcome in data set [11] was inactive. Besides, the “Ratio EC50” value in [12] is 1.1; in [16], 1.2.

The values are drawn from ChEMBL document CHEMBL2040794, “Synthesis and structure-activity analysis of new phosphonium salts with potent activity against African trypanosomes” (J Med Chem, 2012).
